Source: PubChem
Sampled rows, rich in hits. Any-hit rate of the full collection: about 2.1%.
SR-BI uptake up: SR-BI HDL lipid transfer activation; CHO ldlA[mSR-BI] cells, DiI-HDL uptake fluorescence, 3 h; 100 = double the neutral-control signal; activation, % at 12.5 µM; 0.096% of 320,000 active; AID 504775;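 active = mean replicate activation of at least 60% and every replicate at or above 60%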;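 note: 0% = median plate neutral-control signal and 100% = twice that signal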
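Test system: SR-BI-overexpressing, LDLR-lacking CHO cells; Also added: labelled HDL, 10 µg/mL; Measured by: bottom-read cell fluorescence after medium removal, ex 550/em 595 nm; Timing: 3 h uptake period with compound, 37 °C; Buffer or medium: F12, 0.5% BSA, 25 mM HEPES; Doses: single compound concentration, delivered by pin transfer.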
ARNT-TACC3 inh: disrupts binding between human ARNT and TACC3; AID 623870; inhibition, % at 9.99 µM; AlphaScreen His-ARNT PAS-B/GST-TACC3 binding, luminescence; TACC3 fragment carries E629A point mutation; Q9Y6A5; 0.66% of 390,000 active;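 active = mean inhibition of replicates at least 50% and at least half of replicates each reaching 50%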;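 note: 0% = complete ARNT plus TACC3 wells and 100% = ARNT alone without TACC3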
CAL PDZ FP-1: CAL PDZ (human) peptide binding inhibition | Q9HD26 | purified CAL PDZ, TMR-peptide fluorescence polarization, 1 h | inhibition, % at 24.9 µM | 0.92% of 300,000 active | AID 602252;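 active = mean inhibition of at least 30% with at least half of replicates also reaching 30%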;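 note: 0% = DMSO neutral control and 100% = excess unlabeled competitor peptide PRC23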
miR122 inh: inhibitors of miR-122 in Huh7 cells | Huh7 miR-122 Renilla luciferase sensor, 48 h; neutral wells = 0, positive control = 100 | activation (reporter increase), % at 12.5 µM | 0.3% of 340,000 active;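 active = mean replicate activation score at least 90 and every replicate individually at or above 90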;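 note: higher luciferase means less miR-122 activity so hits act as miR-122 inhibitors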
CAL PDZ FP-2: inhibitors of human CAL PDZ peptide binding | Q9HD26 | inhibition, % at 20 µM | purified CAL PDZ, TMR-peptide fluorescence polarization, 1 h | AID 504414 | 0.02% of 330,000 active;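 active = highest replicate inhibition of at least 40%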;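 note: plate controls were DMSO neutral control wells for no effect and unlabeled competitor peptide control wells for full effect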
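Test system: purified CerCALP PDZ construct; Compound dosing: one concentration, 20 µM compound; Also added: TMR-labelled reporter peptide T*-PRC34 bound in PDZ groove; Read-out: inhibition from polarization loss; Controls: unlabelled peptide and DMSO controls; Signal: FP readout, S and P plane fluorescence; Incubation: 1 h at RT.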
SR-BI DiI inh: blocks mouse SR-BI lipid uptake from DiI-HDL | Q61009 | ldlA[mSR-BI] CHO cells, DiI-HDL uptake fluorescence, 3 h | inhibition, % at 12.5 µM | 0.96% of 320,000 active;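 active = mean replicate inhibition of at least 70% and a set share of replicates each scoring 70 or more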;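 note: 0% = median of neutral control wells and 100% = median of positive control wells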
Target sequence (Q61009 whole entry, looked up): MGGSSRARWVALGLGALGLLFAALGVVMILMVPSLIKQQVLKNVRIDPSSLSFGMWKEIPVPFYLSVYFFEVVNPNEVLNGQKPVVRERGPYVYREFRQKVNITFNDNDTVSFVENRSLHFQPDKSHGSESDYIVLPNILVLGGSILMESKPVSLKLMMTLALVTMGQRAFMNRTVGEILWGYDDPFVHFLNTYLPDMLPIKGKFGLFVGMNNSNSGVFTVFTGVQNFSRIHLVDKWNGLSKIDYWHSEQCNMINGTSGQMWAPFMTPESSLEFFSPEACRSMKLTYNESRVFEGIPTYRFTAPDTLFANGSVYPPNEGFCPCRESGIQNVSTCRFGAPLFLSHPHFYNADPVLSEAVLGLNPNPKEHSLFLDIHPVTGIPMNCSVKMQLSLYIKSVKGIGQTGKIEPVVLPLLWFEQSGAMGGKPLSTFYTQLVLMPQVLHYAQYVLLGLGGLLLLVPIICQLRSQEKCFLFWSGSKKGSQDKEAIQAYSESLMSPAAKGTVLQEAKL
* = called active by the depositor; . = no result given; [ ] = another dose, or the depositor's remark.

SMILES	SR-BI uptake up	ARNT-TACC3 inh	CAL PDZ FP-1	miR122 inh	CAL PDZ FP-2	SR-BI DiI inh
CCCCNCc1cc(OCC)c(OCC(N)=O)cc1Br	-20	7	38*	3	-3	20
CCC(=O)Nc1ccc2c(c1)C(=O)N(C)[C@@H]1CC[C@H](CC(=O)NCc3ccccc3)O[C@@H]1CO2	.	-1	.	6[16.7 µM]	.	.
C[C@@H]1CCCCO[C@@H](CN(C)C(=O)Cc2ccccc2)[C@@H](C)CN([C@H](C)CO)C(=O)c2cc(NC(=O)Cc3ccccc3)ccc2O1	.	-8	.	18[16.7 µM]	.	.
CO[C@H]1CN(C)C(=O)c2ccc(NC(=O)C3CC3)cc2OC[C@H](C)N(C(=O)c2ccccn2)C[C@H]1C	.	-2	.	.	.	.
CN1CCN(c2nc3c(c(=O)[nH]c(=O)n3C)n2Cc2ccccc2F)CC1	32	-6	51*	1	-1	-32
CCc1nn(CC(=O)N(C)C2CCCCC2)c(=O)c2cc3cc(C)ccc3n12	-23	-3	104*	2	0	23
Oc1ccc(C[C@H]2CNC(=S)N2CC2CCCN2C[C@H](Cc2ccccc2)N2C[C@H](Cc3ccc(O)cc3)N(CCc3ccccc3)C2=S)cc1 (stereo partly drawn)	108*	33	2	-13	2	-108
O=C(CSc1nnc(-c2ccncc2)o1)Nc1ccccc1Cl	10	-4	-4	1	-1	-10
CCCNC(=O)Nc1ccc2c(c1)C(=O)N(C)C[C@H](OC)[C@@H](C)CN(Cc1cncnc1)[C@H](C)CO2	.	3	.	0[16.7 µM]	.	.
O=C(N/N=C/c1cc([N+](=O)[O-])ccc1O)c1ccc2c(c1)OCCO2	-131	7	-4	1	-3	131*
O=[N+]([O-])c1ccc(Sc2cccc[n+]2[O-])c2nonc12	-38	62*	-1	.	-1	38
O=C(NCc1cccc(F)c1)C1CCC(=O)N(C2CCCC2)C1 (stereo not drawn)	9	13	84*	-6	0	-9
COc1ccc(C(c2c(NC(=O)c3ccco3)sc(C)c2C)N2CCOCC2)cc1 (stereo not drawn)	17	0	5	.	3	-17
CNC(=O)c1ccc(-c2sc3nc(N4CCOCC4)c4c(c3c2N)CC(C)(C)OC4)o1	-56	0	-4	-1	0	56
O=C(C[C@H]1CC[C@H]2[C@@H](COC[C@H](O)CN2Cc2cccc(F)c2)O1)NCc1cccc(F)c1	.	-8	.	6[16.7 µM]	.	.
COCC#Cc1ccc2c(c1)O[C@H](CN(C)C(=O)c1ccccc1)[C@@H](C)CN([C@@H](C)CO)S2(=O)=O	.	-4	.	-4[16.7 µM]	.	.
COc1ccc(CN(C)C[C@@H]2Oc3ccc(NC(=O)CCN4CCOCC4)cc3CC(=O)N([C@@H](C)CO)C[C@@H]2C)cc1	.	-8	.	38[16.7 µM]	.	.
CCOc1ccc(C(F)(F)F)cc1NC(=O)c1ccc(OC)c([N+](=O)[O-])c1	-80	-1	-7	.	-3	80*
CO[C@@H]1CN(C)C(=O)c2ccc(NS(C)(=O)=O)cc2OC[C@@H](C)N(C(=O)NC(C)C)C[C@H]1C	.	-3	.	13[16.7 µM]	.	.
C[C@H]1CN([C@@H](C)CO)C(=O)c2cc(NC(=O)Nc3ccc(F)cc3)ccc2O[C@@H]1CN(C)Cc1ccccc1	.	0	.	-4[16.7 µM]	.	.
C[C@@H]1CN([C@@H](C)CO)C(=O)c2cc(C#Cc3ccncc3)cnc2O[C@H]1CN(C)C(=O)c1ccccc1F	.	0	.	-1[16.7 µM]	.	.
O=c1cc2oc3cc(O)c(O)cc3c(-c3ccccc3O)c-2cc1O	-27	25	26	.	47*	27
C[C@@H]1CN([C@H](C)CO)C(=O)c2cc(C3=CCCCC3)cnc2O[C@@H]1CN(C)C(=O)Nc1cccc(F)c1	.	-3	.	14[16.7 µM]	.	.
O=C(Cn1ccc([N+](=O)[O-])n1)NCc1nc2ccccc2[nH]1	-5	3	44*	.	-1	5
Cc1cc(C)cc(NC(=O)C(Sc2nnc(C)c(=O)[nH]2)c2ccccc2)c1 (stereo not drawn)	4	-5	-1	2	0	-4
SMILES	SR-BI uptake up	ARNT-TACC3 inh	CAL PDZ FP-1	miR122 inh	CAL PDZ FP-2	SR-BI DiI inh
O=C(Nc1ccc(F)c(Cl)c1)Nc1csc2ccccc12	-87	20	.	30	0	87*
CN(Cc1ccc(Cl)s1)C(=O)CNC(=O)CNC(=O)c1ccc(Cl)cc1Cl	-1	-5	-5	.	-4	1
O=c1[nH][nH]cc1C=Nc1cc(Cl)ccc1O	14	49*	-3	-9	-1	-14
COCC(=O)N(C)C[C@H]1Oc2ncc(C#C[C@H](C)O)cc2C(=O)N([C@@H](C)CO)C[C@@H]1C	.	-10	.	0[16.7 µM]	.	.
C[C@@H]1CCCCO[C@H](CN(C)C(=O)Cc2ccccc2)[C@@H](C)CN([C@@H](C)CO)C(=O)c2cc(NC(=O)Nc3ccc4c(c3)OCO4)ccc2O1	.	12	.	-13[16.7 µM]	.	.
O=C(NNC(=O)c1ccc(NC(=O)c2ccccc2)cc1)Nc1ccccc1	-4	.	.	.	1	4
COc1ccc(NC(=O)c2cc(-c3ccccc3)on2)cc1	16	-2	-5	-1	1	-16
NS(=O)(=O)c1ccc(CNC(=O)/C=C/c2c(F)cccc2Cl)cc1	-3	-4	70*	.	-1	3
O=C1c2ccccc2NC(c2ccco2)N1/N=C/c1ccco1 (stereo not drawn)	13	7	-2	2	-1	-13
NCC(O)COCCC12CC3CC(CC(C3)C1)C2 (stereo not drawn)	0	2	39*	1	-2	0
C/C=C/c1cnc2c(c1)C(=O)N([C@@H](C)CO)C[C@H](C)[C@@H](CN(C)C(=O)C1CCC1)O2	.	.	.	7[16.7 µM]	.	.
CCCNC(=O)c1ccc(CN2CCc3ccccc3C2)cc1	22	-3	.	-1	-1	-22
Cc1nc(NC(=O)/C=C/c2ccccc2)sc1C(=O)Nc1ccccc1	-76	-12	0	-14	-3	76*
C/C(CCC12CC3CC(CC(C3)C1)C2)=N\NC(N)=S	-63	14	-1	-3	-1	63
COc1cc(OC)c(OC)cc1/C=N/NC(=O)c1cc(-c2cccn2C)n[nH]1	-48	20	-2	-11	2	48
CCCCCC(=O)Nc1nc(C)c(-c2csc(Nc3cc(OC)ccc3OC)n2)s1	-99	-2	5	4	0	99*
COCC(=O)Nc1ccc2c(c1)C(=O)N(C)C[C@@H](OC)[C@@H](C)CN[C@@H](C)CO2	.	-10	.	-2[16.7 µM]	.	.
Oc1nc(Nc2ccc(F)cc2)sc1/C=C1\C=Nc2ccccc21	.	6	7	.	2	.
C[C@H]1CN([C@@H](C)CO)C(=O)c2cccc(NS(=O)(=O)c3ccc(Cl)cc3)c2O[C@@H]1CN(C)Cc1ccncc1	.	-2	.	2[16.7 µM]	.	.
O=C(CCSc1nc(-c2ccc3c(c2)OCO3)cc(C(F)(F)F)n1)NCc1ccco1	-83	-26	.	-2	0	82*
